# Calls of active or inactive are those of the source. The rule behind the calls is not given here.
# Experiments:
# Type in all cases: functional, cell-based
# [1] = Antiplatelet activity in human platelet assessed as inhibition of collagen-induced platelet aggregation incubated for 5 mins prior to collagen challenge measured over 5 mins by turbidimetric method
# How it was run: (§1)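 Washed human platelets from buffy coat, resuspended in Tyrode-HEPES pH 7.4 with 2 mM CaCl2. Compound in DMSO preincubated with platelets, then collagen (2-4 μg/mL), CRP, thrombin, U-46619 or ionomycin added. Light transmission followed over 5 min in a dual-channel aggregometer (Born turbidimetry); aggregation taken as maximal transmission change. Non-collagen agonists tested at 20 μM compound; at least four experiments in duplicate.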
# Platelet [2] = test: Antiplatelet activity in human platelet assessed as inhibition of CRP-XL-induced activated Gp2b/3a expression incubated for 5 mins prior to CRP-XL challenge measured after 15 mins by flow cytometry
# How it was run: (§2)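 Washed platelets from donor buffy coat in modified Tyrode-HEPES (pH 7.4, 2 mM Ca2+), pre-incubated 5 min with DMSO or compound. Flow cytometry: CRP-XL stimulation with FITC-PAC-1 for 15 min at room temperature, 10,000 events, PAC-1 mean fluorescence and % positive platelets. Phosphotyrosine: CRP-XL 5 μg/mL, SDS/EDTA (2%/1 mM final) lysates, immunodot blot with 4G10, HRP secondary, chemiluminescence.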
# Platelet [3] = test: Antiplatelet activity in human platelet assessed as inhibition of U-46619-induced platelet aggregation at 20 uM incubated for 5 mins prior to U-46619 challenge measured over 5 mins by […]; how it was run: as §1
# Platelet [4] = test: Antiplatelet activity in human platelet assessed as inhibition of CRP-XL-induced platelet aggregation at 20 uM incubated for 5 mins prior to CRP-XL challenge measured over 5 mins by […]; how it was run: as §1
# Platelet [5] = test: Antiplatelet activity in human platelet assessed as inhibition of CRP-XL-induced phosphotyrosine level incubated for 5 mins prior to CRP-XL challenge measured after 5 mins by immunodot blot analysis; how it was run: as §2
# Platelet [6] = test: Antiplatelet activity in human platelet assessed as inhibition of thrombin-induced platelet aggregation at 20 uM incubated for 5 mins prior to thrombin challenge measured over 5 mins by […]; how it was run: as §1
# Platelet [7] = test: Antiplatelet activity in human platelet assessed as inhibition of ionomycin-induced platelet aggregation at 20 uM incubated for 5 mins prior to U-46619 challenge measured over 5 mins by […]; settings: in the assay text read “ionomycin challenge” for “U-46619 challenge”; how it was run: as §1
IC50 [1] [µM],Compound,other results
> 100,O=c1c(CO)ccnn1Cc1ccccc1,–
> 100,O=c1cc(CO)cnn1Cc1ccccc1,–
> 100,O=c1cc2c(n[nH]1)CCCO2,–
70.6,O=C1CC2OCCC2=NN1 (configuration not stated),–
0.55,CC(C)(C)[Si](OCc1cnn(Cc2ccccc2)c(=O)c1)(c1ccccc1)c1ccccc1,inhibition (Platelet [2]): Active; inhibition (Platelet [3]): inactive; inhibition (Platelet [4]): Active; inhibition (Platelet [5]): Dose-dependent effect; inhibition (Platelet [6]): inactive; inhibition (Platelet [7]): inactive
> 100,O=C1CC2OCCCC2=NN1 (configuration not stated),–
1.31,CC(C)(C)[Si](OCc1ccnn(Cc2ccccc2)c1=O)(c1ccccc1)c1ccccc1,–
> 100,O=c1c(CBr)ccnn1Cc1ccccc1,–
3.75,O=c1cc(COCc2ccccc2)cnn1Cc1ccccc1,–
> 100,O=c1cc(CBr)cnn1Cc1ccccc1,–
17.5,O=c1c(COCc2ccccc2)ccnn1Cc1ccccc1,–

# Reference: ChEMBL document CHEMBL3414501, “New platelet aggregation inhibitors based on pyridazinone moiety” (Eur J Med Chem, 2015)
